Assay results from PubChem BioAssay AID493149 (Broad Institute, 2011).
Values joined by “and” are separate entries in the source; they are usually repeats but may differ in a detail not shown here. Equal entries are not always repeated. Results filed as inconclusive are left out. Active and inactive are the calls of the source.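 Rule for the calls: active = every repeat run gives a falling-signal curve whose half-maximal concentration stays within the set limit; inconclusive = runs disagree, flat moderate inhibition, or unreliable fit; inactive = flat weak response, opposite effect, or too weak.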

Columns and labels:
[1] = test system: C. albicans CaCi-8 + fluconazole, Alamar Blue growth, 48 h; experiment: growth inhibition of resistant C. albicans with fluconazole, dose response, CaCi-8 strain, Alamar Blue, dry powder, set 9 (AID 493149)
Summary of the method: (§1)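 System: fluconazole-resistant C. albicans strain CaCi-8; Times: 48 h compound growth at 37 °C, 2 h RT dye; Technique: Alamar Blue fluorescence, 1:200 final, Ex 544 nm, Em 590 nm.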

[2] = as above; details: C. albicans CaCi-8 + fluconazole, Alamar Blue growth, 48 h
Summary of the method: as §1

Compound	AC50 [1]	activity change, negative = inhibition ([2]; at 26 µM (top of the series))	also measured
COC(=O)Cn1nc(-c2ccccc2OC)c2ccccc21	10.2 µM		
COC(=O)Cn1nc(-c2ccccc2)c2ccc(F)cc21	8.34 µM		
COC(=O)Cn1nc(-c2ccc(F)cc2)c2ccccc21	8.21 µM		
COC(=O)Cn1nc(-c2ccccc2)c2ccc(C)cc21	7.29 µM		
COC(=O)Cn1nc(-c2ccccc2)c2ccc(OC)cc21	12.7 µM		
O=C(Cn1nc(-c2ccccc2)c2ccccc21)Oc1ccccc1		-1.98% (inactive)	
COC(=O)Cn1nc(-c2ccccc2)c2cc(F)ccc21	6.98 µM		
COC(=O)Cn1nc(-c2ccccc2)c2cc(OC)ccc21	18.6 µM		
CC(C)(C)OC(=O)Cn1nc(-c2ccccc2)c2ccccc21		14.2% (inactive)	
N#CCn1nc(-c2ccccc2)c2ccccc21		-24.1% (inactive)	
COC(=O)Cn1nc(-c2ccccc2)c2cc(C)ccc21	5.33 µM		
CC(C)OC(=O)Cn1nc(-c2ccccc2)c2ccccc21		6.95% (inactive)	
c1ccc(-c2nn(Cc3nn[nH]n3)c3ccccc23)cc1		-10.1% (inactive)	
COC(=O)Cn1nc(-c2ccc(OC)cc2)c2ccccc21	8.3 µM		
O=C(Cn1c2ccccc2c2nc3n(c(=O)c21)CCS3)N1CCCC1	1.65 µM and 3.48 µM		
COC(=O)Cn1c2ccccc2c2nc3n(c(=O)c21)CCS3	8.51 µM		
COC(=O)Cn1nc(-c2cccc(C)c2)c2ccccc21	1.34 µM		
COC(=O)Cn1nc(-c2ccccc2)c2ccc(C#N)cc21		-13.5% (inactive)	
COC(=O)Cn1nc(-c2ccccc2)c2ccc(Cl)cc21	8.57 µM		
COC(=O)CCn1nc(-c2ccccc2)c2ccccc21		-11.6% (inactive)	
COC(=O)[C@@H](C)n1nc(-c2ccccc2)c2ccccc21 (racemic)	15.9 µM		
CCOC(=O)Cn1nc(-c2ccccc2)c2ccccc21		-1.88% (inactive)	
COC(=O)Cn1nc(-c2ccccc2)c2ccccc21	2.18 µM		
COC(=O)Cn1nc(-c2cncnc2)c2ccccc21			activity change, negative = inhibition ([2]; at 19.5 µM (top of the series)): -4.22% (inactive)
COC(=O)Cn1nc(-c2cccc(OC)c2)c2ccccc21	1.2 µM		
COC(=O)Cn1nc(-c2ccc(C(F)(F)F)cc2)c2ccccc21		-7.01% (inactive)	
c1ccc(-c2nn(Cc3ncco3)c3ccccc23)cc1		4.54% (inactive)	
COC(=O)Cn1nc(-c2ccccc2C)c2ccccc21	6.96 µM		
COC(=O)Cn1nc(-c2cccc(F)c2)c2ccccc21	2.14 µM		
